This note sets out measurements from ChEMBL document CHEMBL5247578, “Effective synthesis of benzimidazoles-imidazo[1,2-a]pyrazine conjugates: A comparative study of mono-and bis-benzimidazoles for antitumor activity” (Eur J Med Chem, 2019).

Usually inhibition stands for the drop in the measured response relative to a control, in per cent.

Molecules are shown by their SMILES.

Assay type in all cases: functional
Assay [1] concerns T47D. Put plainly: Antiproliferative activity against human T47D cells assessed as cell growth inhibition at 10 uM incubated for 48 hrs by sulforhodamine B assay relative to control. The method in brief:
(§1)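 NCI-60 single-dose screen at 10^-5 M. Cells grown in RPMI 1640 with 5% FBS and 2 mM L-glutamine, plated at 5,000–40,000 cells/well, and preincubated 24 h. Drug (DMSO stock) added and incubated 48 h at 37 °C, 5% CO2. Adherent cells fixed with cold TCA, stained with 0.4% SRB in 1% acetic acid, dye solubilized in 10 mM trizma base, A515 read. Percent growth taken against time-zero and untreated control.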
On the technique in general: Sulforhodamine B stains cellular protein and so reports cell mass.

In assay [2] the test system is Hs-578T. Put plainly: Antiproliferative activity against human Hs-578T cells assessed as cell growth inhibition at 10 uM incubated for 48 hrs by sulforhodamine B assay relative to control. The method in brief: as §1
The subject of assay [3] is PC-3. The assay is described as follows: Antiproliferative activity against human PC-3 cells assessed as cell growth inhibition at 10 uM incubated for 48 hrs by sulforhodamine B assay relative to control. The method in brief: as §1
The subject of assay [4] is SN12C. The assay is described as follows: Antiproliferative activity against human SN12C cells assessed as cell growth inhibition at 10 uM incubated for 48 hrs by sulforhodamine B assay relative to control. The method in brief:
as §1

Assay [5] has as its system OVCAR-5. Put plainly: Antiproliferative activity against human OVCAR-5 cells assessed as cell growth inhibition at 10 uM incubated for 48 hrs by sulforhodamine B assay relative to control. The gist of the method:
as §1

The test system of assay [6] is OVCAR-4. The assay is described as follows: Antiproliferative activity against human OVCAR-4 cells assessed as cell growth inhibition at 10 uM incubated for 48 hrs by sulforhodamine B assay relative to control. The method in brief:
as §1

Assay [7] concerns UACC-62. The assay is described as follows: Antiproliferative activity against human UACC-62 cells assessed as cell growth inhibition at 10 uM incubated for 48 hrs by sulforhodamine B assay relative to control. The gist of the method:
as §1

Assay [8] has as its system SK-MEL-5. Put plainly: Antiproliferative activity against human SK-MEL-5 cells assessed as cell growth inhibition at 10 uM incubated for 48 hrs by sulforhodamine B assay relative to control. The method in brief:
as §1

The test system of assay [9] is SK-MEL-28. The assay is described as follows: Antiproliferative activity against human SK-MEL-28 cells assessed as cell growth inhibition at 10 uM incubated for 48 hrs by sulforhodamine B assay relative to control. The gist of the method: as §1
Assay [10] concerns SNB-75. The assay is described as follows: Antiproliferative activity against human SNB-75 cells assessed as cell growth inhibition at 10 uM incubated for 48 hrs by sulforhodamine B assay relative to control. The gist of the method:
as §1

Assay [11] has as its system SW-620. Put plainly: Antiproliferative activity against human SW620 cells assessed as cell growth inhibition at 10 uM incubated for 48 hrs by sulforhodamine B assay relative to control. The method in brief:
as §1

Assay [12] relates to KM12. Put plainly: Antiproliferative activity against human KM12 cells assessed as cell growth inhibition at 10 uM incubated for 48 hrs by sulforhodamine B assay relative to control. The method in brief: as §1
The subject of assay [13] is NCI-H522. Put plainly: Antiproliferative activity against human NCI-H522 cells assessed as cell growth inhibition at 10 uM incubated for 48 hrs by sulforhodamine B assay relative to control. The gist of the method: as §1
Assay [14] deals with NCI-H460. Put plainly: Antiproliferative activity against human NCI-H460 cells assessed as cell growth inhibition at 10 uM incubated for 48 hrs by sulforhodamine B assay relative to control. The method in brief:
as §1

For assay [15], the system named is NCI-H23. Put plainly: Antiproliferative activity against human NCI-H23 cells assessed as cell growth inhibition at 10 uM incubated for 48 hrs by sulforhodamine B assay relative to control. The method in brief:
as §1

Assay [16] concerns NCI-H226. Put plainly: Antiproliferative activity against human NCI-H226 cells assessed as cell growth inhibition at 10 uM incubated for 48 hrs by sulforhodamine B assay relative to control. The method in brief:
as §1

Assay [17] concerns HOP-92. Put plainly: Antiproliferative activity against human HOP-92 cells assessed as cell growth inhibition at 10 uM incubated for 48 hrs by sulforhodamine B assay relative to control. The gist of the method:
(§2)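 NCI-60 one-dose prescreen at 10^-5 M. Cells grown in RPMI 1640 with 5% FBS and 2 mM glutamine, preincubated 24 h, then exposed 48 h at 37 °C. Adherent lines TCA-fixed, SRB-stained, A515 read. Growth percent relative to time-zero and control; negative values mean cell kill.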

The test system of assay [18] is A549. The assay is described as follows: Antiproliferative activity against human A549 cells assessed as cell growth inhibition at 10 uM incubated for 48 hrs by sulforhodamine B assay relative to control. The method in brief: (§3)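 Single-dose NCI-60 prescreen at 10^-5 M. Cells in RPMI 1640 with 5% FBS and 2 mM L-glutamine, seeded 5,000–40,000 cells/well with 24 h preincubation, then drug exposure for 48 h at 37 °C under 5% CO2. Growth read by SRB staining of TCA-fixed cells at 515 nm against time-zero and untreated controls. Negative growth values denote cell kill.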

Assay [19] has as its system RPMI-8226. Put plainly: Antiproliferative activity against human RPMI-8226 cells assessed as cell growth inhibition at 10 uM incubated for 48 hrs by sulforhodamine B assay relative to control. The method in brief:
as §1

For assay [20], the system named is K562. Put plainly: Antiproliferative activity against human K562 cells assessed as cell growth inhibition at 10 uM incubated for 48 hrs by sulforhodamine B assay relative to control. The method in brief: as §1
Assay [21] concerns CCRF-CEM. The assay is described as follows: Antiproliferative activity against human CCRF-CEM cells assessed as cell growth inhibition at 10 uM incubated for 48 hrs by sulforhodamine B assay relative to control. The gist of the method:
as §3

The test system of assay [22] is CAKI-1. The assay is described as follows: Antiproliferative activity against human CAKI-1 cells assessed as cell growth inhibition at 10 uM incubated for 48 hrs by sulforhodamine B assay relative to control. The gist of the method:
as §3

Assay [23] concerns IGROV-1. The assay is described as follows: Antiproliferative activity against human IGROV-1 cells assessed as cell growth inhibition at 10 uM incubated for 48 hrs by sulforhodamine B assay relative to control. The method in brief:
as §1

Assay [24] relates to HOP-62. Put plainly: Antiproliferative activity against human HOP-62 cells assessed as cell growth inhibition at 10 uM incubated for 48 hrs by sulforhodamine B assay relative to control. The gist of the method: as §2
Assay [25] concerns TK-10. The assay is described as follows: Antiproliferative activity against human TK-10 cells assessed as cell growth inhibition at 10 uM incubated for 48 hrs by sulforhodamine B assay relative to control. The gist of the method:
as §1

Assay [26] concerns SK-OV-3. Put plainly: Antiproliferative activity against human SK-OV-3 cells assessed as cell growth inhibition at 10 uM incubated for 48 hrs by sulforhodamine B assay relative to control. The gist of the method: as §1

Take `Fc1ccc(-c2cn3ccnc3c(-c3ccc4ncn(C5CCCCC5)c4c3)n2)cc1`: the inhibition at 10 µM in [1] is 33.3%; in [2], 17.6%; in [3], 53.6%; in [4], 3.97%; in assay [5], 10.3%; in assay [6], 5.73%. Besides, the inhibition at 10 µM in [7] was found to be 31%; in assay [8], 7.36%; in assay [9], 2.67%; in assay [10], 21%; in assay [11] it was 8.38%; in [12], 3.49%. The inhibition at 10 µM is 15.5% in assay [13]; 6.12% in [14]; 2.36% in assay [15]; 23.3% in [16]; 35.2% in assay [17]; 12.8% in assay [18]. Moreover, the inhibition at 10 µM in assay [19] stood at 50.1%; in assay [20], 24.7%; in assay [21], 33.4%.
On to `c1ccc(Cn2cnc3ccc(-c4nc(-c5cccc6ccccc56)cn5ccnc45)cc32)cc1`, for which the inhibition at 10 µM in assay [1] was found to be 73.8%; in [2], 5.98%; in [3], 31.4%; in assay [4], 5.62%; in assay [22], 27.1%; in assay [5], 1.83%. Besides, the inhibition at 10 µM was 7.88% in assay [6]; 11.3% in assay [23]; 12.9% in assay [7]; 9.69% in assay [8]; 16.2% in [10]; 11% in assay [12]. Moreover, the inhibition at 10 µM in assay [13] worked out at 29.3%; in assay [14] it was 3.8%; in [15] it was 10.4%; in assay [17], 42.5%; in [24], 14%; in assay [18] it was 7.31%. The inhibition at 10 µM in assay [19] was 26.9%; in assay [21], 6.22%.
Regarding `Brc1cn2ccnc2c(-c2ccc3ncn(C4CCCCC4)c3c2)n1`, the inhibition at 10 µM was found to be 49.7% in [1]; 16.1% in assay [2]; 17.2% in assay [3]; 5.55% in [25]; 6.47% in assay [4]; 6.64% in assay [5]. Also, the inhibition at 10 µM was found to be 9.15% in assay [6]; 6.6% in assay [23]; 19.8% in assay [7]; 13.4% in assay [8]; 21.2% in assay [10]; 67.7% in assay [12]. The inhibition at 10 µM in assay [13] turned out to be 16.2%; in [15] it was 10.2%; in assay [16] it was 22.5%; in assay [17] it was 30.7%; in assay [24], 21.7%; in [18], 9.36%. Besides, the inhibition at 10 µM in assay [19] came out at 14.9%; in assay [20], 18%; in assay [21] it was 7.68%.
With `COc1ccccc1-c1cn2ccnc2c(-c2ccc3ncn(C4CCCCC4)c3c2)n1`, the inhibition at 10 µM worked out at 36.6% in assay [1]; 15.8% in [2]; 43.1% in [3]; 7.73% in [4]; 10.6% in assay [26]; 6.61% in [5]. Also, the inhibition at 10 µM in assay [6] was 13.2%; in [7], 25.1%; in assay [8], 8.94%; in assay [10], 35%; in assay [11] it was 3.4%; in [12], 3.58%. Besides, the inhibition at 10 µM in assay [13] came out at 22.2%; in assay [14], 9.62%; in assay [15], 2.79%; in [16] it was 25.7%; in assay [17], 47.8%; in assay [18], 13.9%. Moreover, the results for the inhibition at 10 µM in assay [19], in assay [20] and in assay [21] were 35.9%, 22.6% and 17.4%, respectively.
On to `Fc1ccccc1-c1cn2ccnc2c(-c2ccc3ncn(C4CCCCC4)c3c2)n1`, for which the inhibition at 10 µM worked out at 77.2% in [1]; 5.26% in [2]; 32.6% in [3]; 10.1% in assay [4]; 6.64% in assay [5]; 4.51% in [6]. Further, the inhibition at 10 µM turned out to be 38.2% in assay [7]; 6.5% in assay [8]; 29.7% in [10]; 9.53% in assay [11]; 2.45% in [12]; 17.8% in assay [13]. Besides, the inhibition at 10 µM was determined as 8.1% in [14]; 4.16% in assay [15]; 28.6% in [16]; 37% in [17]; 9.1% in assay [18]; 42.4% in [19]. In addition, the inhibition at 10 µM in [20] worked out at 22.8%; in assay [21] it was 22.5%.
Take `O=Cc1ccc(-c2cn3ccnc3c(-c3ccc4ncn(C5CCCCC5)c4c3)n2)cc1`: the inhibition at 10 µM in assay [1] was found to be 98%; in assay [2], 45.5%; in [3] it was 19%; in assay [25], 0.75%; in [4] it was 20.7%; in assay [22], 36.5%. The inhibition at 10 µM came to 5.11% in assay [26]; 16.9% in assay [6]; 21.3% in [23]; 37.1% in assay [7]; 56.5% in [8]; 7.54% in assay [9]. The inhibition at 10 µM stood at 21.4% in assay [10]; 4.21% in [11]; 3.69% in assay [12]; 25.2% in assay [13]; 37.8% in assay [14]; 54.5% in [15]. For the same compound, the inhibition at 10 µM was 0.53% in assay [16]; 43% in assay [17]; 23.8% in assay [24]; 82.5% in assay [19]; 77.9% in assay [21].
